In experiment [1] the target is Receptor tyrosine-protein kinase erbB-2 (Homo sapiens) (UniProt P04626). The experiment is described as follows: Inhibition of ERBB2 (unknown origin) at 1 uM by Ambit Kinomescan binding assay relative to control.
Experiment [2] concerns the target Ribosomal protein S6 kinase alpha-3 (Homo sapiens) (UniProt P51812). Nature of the experiment: Inhibition of RSK2 domain1 Lys2 labeling site harbouring DLKPENILLDEEGHIKLTDFGLSK in human A-375 cells at 5 uM by KiNativ Profiling analysis relative to control. The class given is cell-based. The procedure, abridged: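 Live A375 melanoma cells treated with compound at 5 or 0.5 μM, then lysed. Lysate kinases were labeled with a lysine-reactive ATP or ADP-biotin probe. Inhibition was read as protection of labeling sites from the probe.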

The target of experiment [3] is Serine/threonine-protein kinase N2 (Homo sapiens) (UniProt Q16513). The experiment is described as follows: Inhibition of PKN2 (unknown origin) at 1 uM by Ambit Kinomescan binding assay relative to control; values are per cent of control.
Chain of Serine/threonine-protein kinase N2 (Homo sapiens) (Q16513 whole entry, looked up): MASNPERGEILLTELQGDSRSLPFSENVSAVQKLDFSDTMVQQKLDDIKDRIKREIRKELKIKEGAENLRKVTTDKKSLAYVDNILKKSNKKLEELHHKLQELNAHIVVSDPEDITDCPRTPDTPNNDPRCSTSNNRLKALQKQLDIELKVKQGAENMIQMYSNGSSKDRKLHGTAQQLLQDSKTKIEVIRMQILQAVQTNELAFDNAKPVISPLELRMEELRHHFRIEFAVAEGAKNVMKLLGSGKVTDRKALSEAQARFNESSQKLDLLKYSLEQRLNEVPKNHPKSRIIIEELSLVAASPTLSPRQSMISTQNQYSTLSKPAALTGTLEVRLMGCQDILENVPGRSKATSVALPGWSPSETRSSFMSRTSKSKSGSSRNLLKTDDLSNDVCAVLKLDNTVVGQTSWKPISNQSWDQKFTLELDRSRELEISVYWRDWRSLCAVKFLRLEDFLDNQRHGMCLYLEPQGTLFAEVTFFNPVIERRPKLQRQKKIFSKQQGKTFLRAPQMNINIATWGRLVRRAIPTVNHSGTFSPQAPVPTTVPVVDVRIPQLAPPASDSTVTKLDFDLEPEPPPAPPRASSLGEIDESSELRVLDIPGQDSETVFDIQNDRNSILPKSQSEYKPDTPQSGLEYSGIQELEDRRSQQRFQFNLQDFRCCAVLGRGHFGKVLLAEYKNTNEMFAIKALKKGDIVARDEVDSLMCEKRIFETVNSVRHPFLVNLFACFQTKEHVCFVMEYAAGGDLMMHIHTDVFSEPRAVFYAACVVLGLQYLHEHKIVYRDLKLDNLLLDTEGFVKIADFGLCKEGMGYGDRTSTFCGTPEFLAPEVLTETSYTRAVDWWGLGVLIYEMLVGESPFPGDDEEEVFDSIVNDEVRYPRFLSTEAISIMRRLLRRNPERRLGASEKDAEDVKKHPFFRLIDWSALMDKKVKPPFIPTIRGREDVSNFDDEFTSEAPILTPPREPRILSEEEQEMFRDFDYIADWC
Experiment [4] addresses Serine/threonine-protein kinase 17B (Homo sapiens) (UniProt O94768). The experiment is described as follows: Inhibition of DRAK2 (unknown origin) at 1 uM by Ambit Kinomescan binding assay relative to control; values are per cent of control.
Experiment [5] concerns Proto-oncogene tyrosine-protein kinase receptor Ret (Homo sapiens), P07949 [V804L]. The experiment is described as follows: Inhibition of RET V804L mutant (unknown origin) at 1 uM by Ambit Kinomescan binding assay relative to control; values are per cent of control.
In experiment [6] the target is Serine/threonine-protein kinase 10 (Homo sapiens) (UniProt O94804). The experiment is described as follows: Inhibition of LOK Lys1 labeling site harbouring NKETGALAAAKVIETK in human A-375 cells at 5 uM by KiNativ Profiling analysis relative to control. Type of experiment: cell-based.
Chain of Serine/threonine-protein kinase 10 (Homo sapiens) (O94804 whole entry, looked up): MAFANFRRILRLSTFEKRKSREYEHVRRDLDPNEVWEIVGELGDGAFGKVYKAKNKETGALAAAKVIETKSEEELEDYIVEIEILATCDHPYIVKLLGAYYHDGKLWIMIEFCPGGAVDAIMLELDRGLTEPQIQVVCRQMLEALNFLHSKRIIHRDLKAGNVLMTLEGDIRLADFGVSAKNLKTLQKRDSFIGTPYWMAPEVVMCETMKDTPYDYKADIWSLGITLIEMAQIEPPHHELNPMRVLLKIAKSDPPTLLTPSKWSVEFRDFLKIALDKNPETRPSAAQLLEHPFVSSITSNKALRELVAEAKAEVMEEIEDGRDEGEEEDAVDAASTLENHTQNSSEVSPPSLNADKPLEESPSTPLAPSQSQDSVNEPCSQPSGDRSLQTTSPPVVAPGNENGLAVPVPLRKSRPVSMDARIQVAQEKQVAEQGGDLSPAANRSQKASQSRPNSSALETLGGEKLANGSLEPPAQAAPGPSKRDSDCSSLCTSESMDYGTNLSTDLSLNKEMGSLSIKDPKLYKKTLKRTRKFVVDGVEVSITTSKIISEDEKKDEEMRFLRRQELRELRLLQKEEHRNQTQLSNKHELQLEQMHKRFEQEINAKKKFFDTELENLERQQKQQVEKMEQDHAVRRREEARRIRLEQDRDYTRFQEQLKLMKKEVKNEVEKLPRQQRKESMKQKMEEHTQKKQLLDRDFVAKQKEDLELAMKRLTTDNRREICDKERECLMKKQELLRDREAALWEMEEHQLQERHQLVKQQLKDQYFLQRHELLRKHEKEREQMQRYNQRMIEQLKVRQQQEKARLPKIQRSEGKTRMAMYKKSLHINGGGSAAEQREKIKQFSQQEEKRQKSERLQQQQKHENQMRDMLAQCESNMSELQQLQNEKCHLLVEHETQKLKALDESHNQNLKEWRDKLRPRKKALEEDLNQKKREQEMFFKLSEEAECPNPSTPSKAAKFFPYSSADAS
The target in experiment [7] is Interleukin-1 receptor-associated kinase 1 (Homo sapiens) (UniProt P51617). The experiment is described as follows: Inhibition of IRAK1 Lys2 labeling site in human A-375 cells at 0.5 uM by KiNativ Profiling analysis relative to control. Type of experiment: cell-based.
Chain of Interleukin-1 receptor-associated kinase 1 (Homo sapiens) (P51617 whole entry, looked up): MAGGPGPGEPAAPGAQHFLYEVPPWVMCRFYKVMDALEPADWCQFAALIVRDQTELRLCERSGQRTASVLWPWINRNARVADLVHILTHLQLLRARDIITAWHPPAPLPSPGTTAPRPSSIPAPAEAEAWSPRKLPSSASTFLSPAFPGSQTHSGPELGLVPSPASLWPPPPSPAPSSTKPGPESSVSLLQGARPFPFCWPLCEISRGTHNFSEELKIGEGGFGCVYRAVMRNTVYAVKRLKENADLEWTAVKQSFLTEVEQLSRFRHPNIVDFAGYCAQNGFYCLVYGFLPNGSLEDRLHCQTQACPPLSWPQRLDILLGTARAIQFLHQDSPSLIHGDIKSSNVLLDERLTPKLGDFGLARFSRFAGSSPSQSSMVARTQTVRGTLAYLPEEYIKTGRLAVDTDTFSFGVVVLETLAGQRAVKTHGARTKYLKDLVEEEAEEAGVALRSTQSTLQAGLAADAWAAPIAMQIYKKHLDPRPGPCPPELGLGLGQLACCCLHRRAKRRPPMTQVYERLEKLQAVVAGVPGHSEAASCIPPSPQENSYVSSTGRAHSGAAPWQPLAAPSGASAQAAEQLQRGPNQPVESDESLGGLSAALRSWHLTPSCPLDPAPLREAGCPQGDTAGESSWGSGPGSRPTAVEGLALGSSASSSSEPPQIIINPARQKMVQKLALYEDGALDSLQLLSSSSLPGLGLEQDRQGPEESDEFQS
The target in experiment [8] is Mitogen-activated protein kinase kinase kinase kinase 1 (Homo sapiens) (UniProt Q92918). Nature of the experiment: Inhibition of HPK1 (unknown origin) at 10 uM by Ambit Kinomescan binding assay relative to control; values are per cent of control.
Experiment [9] addresses T1, Serine/threonine-protein kinase greatwall (Homo sapiens) (UniProt Q96GX5).
T1 sequence (whole entry): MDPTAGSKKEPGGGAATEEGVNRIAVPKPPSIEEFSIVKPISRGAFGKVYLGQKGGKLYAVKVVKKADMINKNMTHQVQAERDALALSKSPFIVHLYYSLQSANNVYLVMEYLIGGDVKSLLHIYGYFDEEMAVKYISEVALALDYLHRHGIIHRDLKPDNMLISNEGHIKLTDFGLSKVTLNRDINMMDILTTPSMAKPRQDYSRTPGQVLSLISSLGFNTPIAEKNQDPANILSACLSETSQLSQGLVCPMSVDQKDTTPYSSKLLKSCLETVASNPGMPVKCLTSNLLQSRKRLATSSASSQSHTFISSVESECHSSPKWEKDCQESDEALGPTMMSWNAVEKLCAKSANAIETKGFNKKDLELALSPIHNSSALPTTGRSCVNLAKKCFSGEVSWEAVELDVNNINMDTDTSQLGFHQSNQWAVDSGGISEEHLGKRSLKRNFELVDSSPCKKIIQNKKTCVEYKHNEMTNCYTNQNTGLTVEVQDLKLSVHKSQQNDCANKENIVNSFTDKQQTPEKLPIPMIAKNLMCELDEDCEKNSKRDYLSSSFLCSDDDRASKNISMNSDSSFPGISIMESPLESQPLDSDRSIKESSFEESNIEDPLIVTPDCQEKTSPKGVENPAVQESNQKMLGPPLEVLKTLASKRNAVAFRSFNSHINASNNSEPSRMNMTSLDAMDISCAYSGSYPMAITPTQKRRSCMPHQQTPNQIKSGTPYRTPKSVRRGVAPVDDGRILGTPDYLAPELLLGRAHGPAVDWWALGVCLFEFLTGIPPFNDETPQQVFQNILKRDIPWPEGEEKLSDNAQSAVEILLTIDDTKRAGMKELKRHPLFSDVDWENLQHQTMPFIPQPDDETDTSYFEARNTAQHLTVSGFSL
The experiment is described as follows: Inhibition of MASTL Lys2 labeling site in human Huh-7 cell lysate at 1 uM by KiNativ Profiling analysis relative to control. Type of experiment: subcellular.

Experiment [10] has as its target Serine/threonine-protein kinase N2 (Homo sapiens) (UniProt Q16513). The experiment is described as follows: Inhibition of PKN2 Lys2 labeling site in human Huh-7 cell lysate at 1 uM by KiNativ Profiling analysis relative to control. The class given is subcellular.
Experiment [11] deals with T2, Serine/threonine-protein kinase TAO1 (Homo sapiens) (UniProt Q7L7X3).
T2 sequence (whole entry): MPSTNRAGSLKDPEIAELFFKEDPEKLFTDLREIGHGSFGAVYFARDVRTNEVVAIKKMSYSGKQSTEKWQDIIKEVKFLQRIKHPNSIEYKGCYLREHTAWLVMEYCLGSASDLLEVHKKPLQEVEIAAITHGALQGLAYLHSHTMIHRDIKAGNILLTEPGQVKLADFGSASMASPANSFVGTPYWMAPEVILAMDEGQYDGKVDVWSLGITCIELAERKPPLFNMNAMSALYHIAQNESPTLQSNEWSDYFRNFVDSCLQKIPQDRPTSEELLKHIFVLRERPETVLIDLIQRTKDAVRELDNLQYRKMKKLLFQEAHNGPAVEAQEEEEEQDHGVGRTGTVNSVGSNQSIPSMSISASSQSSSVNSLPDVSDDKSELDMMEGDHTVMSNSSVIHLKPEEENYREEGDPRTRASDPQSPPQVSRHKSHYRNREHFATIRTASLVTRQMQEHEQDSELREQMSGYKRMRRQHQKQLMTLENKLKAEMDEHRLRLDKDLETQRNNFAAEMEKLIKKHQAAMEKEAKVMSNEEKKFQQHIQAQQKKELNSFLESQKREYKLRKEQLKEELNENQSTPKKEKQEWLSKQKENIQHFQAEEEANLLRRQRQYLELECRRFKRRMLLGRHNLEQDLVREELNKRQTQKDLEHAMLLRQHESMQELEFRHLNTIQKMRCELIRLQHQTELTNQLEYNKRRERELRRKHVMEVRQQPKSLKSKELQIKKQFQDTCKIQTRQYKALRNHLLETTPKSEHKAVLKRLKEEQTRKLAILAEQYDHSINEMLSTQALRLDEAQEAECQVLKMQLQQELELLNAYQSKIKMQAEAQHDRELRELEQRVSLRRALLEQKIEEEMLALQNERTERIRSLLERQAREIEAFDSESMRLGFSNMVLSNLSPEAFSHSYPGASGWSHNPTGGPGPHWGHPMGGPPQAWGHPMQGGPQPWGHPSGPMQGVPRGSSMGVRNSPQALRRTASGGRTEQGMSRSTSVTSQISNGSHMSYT
The experiment is described as follows: Inhibition of TAO1 Lys2 labeling site in human Huh-7 cells at 1 uM by KiNativ Profiling analysis relative to control. Type of experiment: cell-based.

Chain of Serine/threonine-protein kinase 17B (Homo sapiens) (O94768 whole entry): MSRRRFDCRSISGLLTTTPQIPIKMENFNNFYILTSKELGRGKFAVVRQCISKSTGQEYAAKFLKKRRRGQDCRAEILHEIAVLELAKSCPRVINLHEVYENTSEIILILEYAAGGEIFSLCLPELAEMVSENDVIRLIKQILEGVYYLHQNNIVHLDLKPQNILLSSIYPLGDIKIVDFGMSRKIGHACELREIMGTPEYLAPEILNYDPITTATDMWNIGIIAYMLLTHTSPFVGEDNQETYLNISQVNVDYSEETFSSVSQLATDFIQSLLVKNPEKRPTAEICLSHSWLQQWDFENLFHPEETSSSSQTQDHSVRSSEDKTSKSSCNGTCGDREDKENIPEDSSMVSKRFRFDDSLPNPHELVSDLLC
Chain of Receptor tyrosine-protein kinase erbB-2 (Homo sapiens) (P04626 whole entry, the tested form may be a part): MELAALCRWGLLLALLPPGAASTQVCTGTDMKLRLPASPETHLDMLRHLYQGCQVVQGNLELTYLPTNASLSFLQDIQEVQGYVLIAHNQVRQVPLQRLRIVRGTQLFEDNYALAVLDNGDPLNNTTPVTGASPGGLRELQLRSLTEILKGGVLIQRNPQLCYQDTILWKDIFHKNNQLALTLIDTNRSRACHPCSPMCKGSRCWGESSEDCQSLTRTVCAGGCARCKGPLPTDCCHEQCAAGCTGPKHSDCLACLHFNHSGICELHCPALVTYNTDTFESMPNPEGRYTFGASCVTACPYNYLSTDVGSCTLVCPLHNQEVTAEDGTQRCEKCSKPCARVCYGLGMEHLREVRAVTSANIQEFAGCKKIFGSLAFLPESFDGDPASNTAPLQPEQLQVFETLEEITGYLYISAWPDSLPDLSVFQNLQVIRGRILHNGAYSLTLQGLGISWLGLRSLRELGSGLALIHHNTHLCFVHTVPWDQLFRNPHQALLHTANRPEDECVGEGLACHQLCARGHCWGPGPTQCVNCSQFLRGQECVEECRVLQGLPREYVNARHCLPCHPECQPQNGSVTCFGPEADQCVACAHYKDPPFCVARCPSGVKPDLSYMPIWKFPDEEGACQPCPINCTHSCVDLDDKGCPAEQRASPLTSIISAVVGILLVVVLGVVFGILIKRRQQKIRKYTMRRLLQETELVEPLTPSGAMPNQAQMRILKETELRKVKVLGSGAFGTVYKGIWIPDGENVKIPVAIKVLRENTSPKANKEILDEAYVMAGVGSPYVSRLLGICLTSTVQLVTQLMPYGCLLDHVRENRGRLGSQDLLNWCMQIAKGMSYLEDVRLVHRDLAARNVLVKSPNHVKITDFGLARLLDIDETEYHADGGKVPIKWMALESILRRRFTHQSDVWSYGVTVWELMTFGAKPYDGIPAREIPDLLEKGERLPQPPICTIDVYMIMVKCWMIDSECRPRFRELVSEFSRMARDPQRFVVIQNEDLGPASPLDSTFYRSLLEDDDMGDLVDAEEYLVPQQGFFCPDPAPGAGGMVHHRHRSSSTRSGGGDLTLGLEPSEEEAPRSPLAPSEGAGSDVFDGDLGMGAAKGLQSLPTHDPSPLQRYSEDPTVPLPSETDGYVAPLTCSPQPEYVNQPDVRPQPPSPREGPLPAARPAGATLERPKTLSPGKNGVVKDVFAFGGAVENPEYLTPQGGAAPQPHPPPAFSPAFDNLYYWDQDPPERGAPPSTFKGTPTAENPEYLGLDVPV
Chain of Ribosomal protein S6 kinase alpha-3 (Homo sapiens) (P51812 whole entry, the tested form may be a part): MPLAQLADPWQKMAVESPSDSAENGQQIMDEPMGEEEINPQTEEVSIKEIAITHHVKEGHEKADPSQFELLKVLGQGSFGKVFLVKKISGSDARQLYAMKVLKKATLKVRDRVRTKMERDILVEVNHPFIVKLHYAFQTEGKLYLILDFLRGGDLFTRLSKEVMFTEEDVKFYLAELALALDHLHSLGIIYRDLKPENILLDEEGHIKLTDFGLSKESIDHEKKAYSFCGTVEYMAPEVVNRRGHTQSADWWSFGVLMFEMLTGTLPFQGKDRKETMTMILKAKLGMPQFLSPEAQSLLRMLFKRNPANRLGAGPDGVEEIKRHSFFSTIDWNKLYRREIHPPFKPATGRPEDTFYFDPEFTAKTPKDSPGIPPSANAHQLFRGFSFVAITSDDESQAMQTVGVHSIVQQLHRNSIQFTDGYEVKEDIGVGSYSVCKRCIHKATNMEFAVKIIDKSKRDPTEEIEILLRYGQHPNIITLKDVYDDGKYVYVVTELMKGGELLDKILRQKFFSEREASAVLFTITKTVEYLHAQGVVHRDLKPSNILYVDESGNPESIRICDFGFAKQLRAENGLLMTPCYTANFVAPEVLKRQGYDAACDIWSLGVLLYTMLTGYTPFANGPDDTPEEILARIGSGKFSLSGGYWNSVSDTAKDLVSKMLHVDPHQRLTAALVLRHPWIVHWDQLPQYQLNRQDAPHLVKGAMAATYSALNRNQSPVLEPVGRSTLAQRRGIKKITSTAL

In the case of `CCN1CCN(Cc2ccc(NC(=O)c3ccc(C)c(/C=C/c4cnc5[nH]ccc5c4OC)c3)cc2C(F)(F)F)CC1`, the inhibition in experiment [1] was 19%; in experiment [2], -4.9%. The results for the residual activity in experiment [3] and in experiment [4] were 35% and 16%, respectively. Also, the percent of control in experiment [5] is 3.4%.

As for `CCN1CCN(Cc2ccc(NC(=O)c3ccc(C)c(Oc4ccnc5[nH]ccc45)c3)cc2C(F)(F)F)CC1`, the figures for the inhibition in experiment [6] and in experiment [7] were 85.6% and 2.5%, respectively. Moreover, the % of control in experiment [8] turned out to be 1.6%.

As to `CNc1cc(Oc2cc(C(=O)Nc3cc(N4CCN(C)CC4)cc(C(F)(F)F)c3)ccc2C)ncn1`, the values for the inhibition in experiment [9], in experiment [10] and in experiment [11] were 26%, -8.4% and 0.4%, respectively.

(Values after ChEMBL document CHEMBL5696442, “Discovery of type II inhibitors of TGFβ-activated kinase 1 (TAK1) and mitogen-activated protein kinase kinase kinase kinase 2 (MAP4K2)” (J Med Chem, 2015).)
